# According to ChEMBL document CHEMBL4007508, “Discovery and Pre-Clinical Characterization of Third-Generation 4-H Heteroaryldihydropyrimidine (HAP) Analogues as Hepatitis B Virus (HBV) Capsid Inhibitors” (J Med Chem, 2017):
# Key:
# Hepatitis B virus = assay: Antiviral activity against HBV infected in human HepG2(2.2.15) cells assessed as decrease in HBV genome replication after 5 days by qPCR method; format: functional, cell-based; details: HepG2 2.2.15, 120 h
# Summary of the method: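 HepG2.2.15 cells (stable HBV genome, Hep G2-derived; DMEM-F12, 10% FBS, penicillin/streptomycin, 0.5 mg/mL G418) seeded 3 × 10^4/well, incubated overnight at 37 °C. Compounds serially half-log diluted in DMSO, then in medium; final DMSO 0.5%. HBV DNA extracted and quantified by qPCR.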
# [1] = Cytotoxicity against HBV infected human HepDE19 cells assessed as decrease in cell viability after 5 days by CCK8 assay; format: cell-based
# Summary of the method: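 Tetracycline-inducible HBV HepDE19 cells seeded 5 × 10^3/well and treated with compounds. After 5 days, viability read by CCK-8 (2 h, 37 °C; absorbance 450 and 630 nm).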
# [2] = Selectivity index, ratio of CC50 for HBV infected human HepDE19 cells to EC50 for HBV infected in human HepG2(2.2.15) cells
# Summary of the method: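 Selectivity index calculated as CC50 (HepDE19, CCK-8 viability after 5 days) divided by EC50 (HBV DNA reduction in HepG2.2.15 cells, qPCR).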
# [3] = Solubility of compound in phosphate buffer at pH 6.5 after one night incubation by HPLC-UV method; format: physicochemical
# Hepatocyte = assay: Induction of CYP3A4 mRNA expression in human primary hepatocyte after 24 hrs by real-time PCR relative to rifampicin; format: ADME, cell-based; set-up: concentration or dose not given beside the values; details: hepatocytes
# Summary of the method: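 CYP3A4 mRNA levels measured in primary human hepatocytes and expressed relative to the positive control rifampicin at 10 μM.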
Compound,EC50 (Hepatitis B virus) [nM],CC50 at 120 h [1] [nM],Ratio CC50/EC50 [2],solubility [3] [µg/mL],Activity (Hepatocyte) [%]
CCOC(=O)C1=C(CN2CCOC[C@H]2C(=O)O)NC(c2nccs2)=N[C@H]1c1ccc(F)cc1,15,62000,4133,–,–
COC(=O)C1=C(CN2CCOCC2CO)NC(c2nccs2)=N[C@H]1c1ccc(F)cc1Cl (stereo partly specified),5,74000,14800,475,–
COC(=O)C1=C(CN2CCOC[C@H]2C(=O)O)NC(c2nc(C(F)(F)F)cs2)=N[C@H]1c1ccc(F)cc1Cl,3,> 100000,>33333,–,72
CCCOC(=O)C1=C(CN2CCOC[C@H]2C(=O)O)NC(c2nccs2)=N[C@H]1c1ccc(F)cc1Cl,12,> 100000,>8333,–,–
CCOC(=O)C1=C(CN2CCOC[C@H]2C(=O)O)NC(c2nccs2)=N[C@H]1c1ccc(F)cc1F,14,> 100000,>7143,–,–
CCOC(=O)C1=C(CN2CCOC[C@H]2C(=O)O)NC(c2nccs2)=N[C@H]1c1ccc(C)cc1Cl,3,> 100000,>33333,–,–
COC(=O)C1=C(CN2CCOC[C@H]2C(=O)O)NC(c2ncc(F)cc2F)=N[C@H]1c1ccc(F)cc1Cl,8,23000,2875,–,–
COC(=O)C1=C(CN2CCOC[C@H]2C(=O)O)NC(c2nc(C)cs2)=N[C@H]1c1ccc(F)cc1Cl,7,> 100000,>14826,–,–
CC(C)OC(=O)C1=C(CN2CCOC[C@H]2C(=O)O)NC(c2nccs2)=N[C@H]1c1ccc(F)cc1Cl,17,72000,4235,–,–
COC(=O)C1=C(CN2CCOC(C(=O)O)C2)NC(c2nccs2)=N[C@H]1c1ccc(F)cc1Cl (stereo partly specified),333,> 100000,>300,> 592,–
CCOC(=O)C1=C(CN2CCOC[C@H]2C(=O)O)NC(c2nccs2)=N[C@H]1c1ccc(F)cc1C,3,> 100000,>33333,–,–
COC(=O)C1=C(CN2CCOC[C@H]2CC(=O)O)NC(c2nccs2)=N[C@H]1c1ccc(F)cc1Cl,600,> 100000,>167,> 638,–
COC(=O)C1=C(CN2CCOC[C@@]2(C)C(=O)O)NC(c2nccs2)=N[C@H]1c1ccc(F)cc1Cl,20,> 100000,–,600,–
COC(=O)C1=C(C)NC(c2nccs2)=N[C@H]1c1ccc(F)cc1Cl,80,83000,1038,16,–
CCOC(=O)C1=C(CN2CCOC[C@H]2C(=O)O)NC(c2nccs2)=N[C@H]1c1ccccc1Cl,14,> 100000,>7143,–,–
CCOC(=O)C1=C(CN2CCOC[C@H]2C(=O)O)NC(c2nccs2)=N[C@H]1c1ccc(F)c(F)c1Cl,0.6,29000,48333,–,–
COC(=O)C1=C(CN2CCOC[C@H]2CCC(=O)O)NC(c2nccs2)=N[C@H]1c1ccc(F)cc1Cl,150,> 100000,>667,> 697,–

Compound,EC50 (Hepatitis B virus) [nM],CC50 at 120 h [1] [nM],Ratio CC50/EC50 [2],solubility [3] [µg/mL],Activity (Hepatocyte) [%]
COCCOC(=O)C1=C(CN2CCOC[C@H]2C(=O)O)NC(c2nccs2)=N[C@H]1c1ccc(F)cc1Cl,190,> 100000,>526,–,–
"COC(=O)C1=C(CN2CCSCC2C(=O)O)NC(c2nccs2)=N[C@H]1c1ccc(F)cc1Cl (single isomer, unassigned)",38,60000,1579,584,–
CCOC(=O)C1=C(CN2CCOC[C@H]2C(=O)O)NC(c2nccs2)=N[C@H]1c1ccc(F)cc1Cl,2,> 100000,–,–,183
COC(=O)C1=C(CN2CCO[C@H](C(C)C)[C@H]2C(=O)O)NC(c2nccs2)=N[C@H]1c1ccc(F)cc1Cl,5,81000,16200,–,–
COC(=O)C1=C(CN2CCOC[C@H]2CNS(C)(=O)=O)NC(c2nccs2)=N[C@H]1c1ccc(F)cc1Cl,4,88000,22000,48,–
O=C(OCC(F)(F)F)C1=C(CN2CCOC[C@H]2C(=O)O)NC(c2nccs2)=N[C@H]1c1ccc(F)cc1Cl,13,27000,2077,–,–
CCOC(=O)C1=C(CN2CCOC[C@H]2C(=O)O)NC(c2nccs2)=N[C@H]1c1ccc(F)c(F)c1Br,0.7,51000,72857,–,–
COC(=O)C1=C(CN2CCOC[C@@H]2C(=O)O)NC(c2nccs2)=N[C@H]1c1ccc(F)cc1Cl,79,> 100000,>1266,–,–
COC(=O)C1=C(CN2CCOC[C@H]2C(=O)O)NC(c2nccs2)=N[C@H]1c1ccc(F)c(F)c1Br,1,80000,80000,–,–
COC(=O)C1=C(CN2CCOC[C@H]2C(=O)O)NC(c2nccs2)=N[C@H]1c1ccc(F)cc1C,8,> 100000,12500,–,–
COC(=O)C1=C(CN2CCOC[C@H]2C(=O)O)NC(c2nccs2)=N[C@H]1c1ccc(C)cc1Cl,11,> 100000,>9091,–,–
COC(=O)C1=C(CN2CCOC[C@H]2C(N)=O)NC(c2nccs2)=N[C@H]1c1ccc(F)cc1Cl,3,> 100000,>33333,205,–
COC(=O)C1=C(CN2CCOC[C@H]2C(=O)O)NC(c2nccs2)=N[C@H]1c1ccc(F)c(F)c1Cl,1,> 100000,>100000,–,–
COC(=O)C1=C(CN2CCOC[C@H]2C(=O)O)NC(c2nccs2)=N[C@H]1c1ccc(C(F)(F)F)cc1Cl,> 100,50000,431,–,–
COC(=O)C1=C(CN2CCO[C@H](C)[C@H]2C(=O)O)NC(c2nccs2)=N[C@H]1c1ccc(F)cc1Cl,7,> 100000,–,> 667,81
COC(=O)C1=C(CN2CCOC[C@H]2C(=O)OC)NC(c2nccs2)=N[C@H]1c1ccc(F)cc1Cl,4,–,–,< 1,–
COC(=O)C1=C(CN2CCOC[C@H]2C(=O)O)NC(c2ncoc2C)=N[C@H]1c1ccc(F)cc1Cl,14,> 100000,>7143,–,–
